Only some compounds are listed: those with a hit (about 1.1% of all), similar ones and a draw of the others.
FAS TE block = FAS thioesterase domain inhibitors, primary screen, biochemical, fluorescence intensity, uHTS. 360,000 tested, 0.67% active. recombinant FAS-TE, OMFH fluorogenic substrate, fluorescence endpoint. inhibition, % at 15 µM. Fatty acid synthase (Homo sapiens), P49327;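 active = compounds whose normalised, plate-corrected inhibition of enzyme fluorescence in the single-dose primary screen is 50% or more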
Arrestin-AP2 inh = inhibitors of beta-arrestin/AP2 binding, primary screen, biochemical, GPCR trafficking, flow cytometry. beta-arrestin 1 C-terminal peptide binding to AP2 beta2-adaptin appendage (human). FITC-arrestin peptide / GST-AP2 beads; AP2 beta2 appendage carries R879A mutation. inhibition, % at 10 µM. 340,000 tested, 0.31% active;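 active = inhibition above a set limit, near 3 SD of compounds lacking own fluorescence, cut at about 54% in these data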
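Assay system: GST-AP2 R879A bound to glutathione beads, E. coli-expressed; Medium: PBS with 0.05% Tween 20 and 0.1% BSA; Also added: fluorescein-tagged arrestin peptide at 50 nM final; Timing: 12 min plus 1 h, RT; Measured by: flow cytometry, FL1 (488/535 nm); Evaluation: percent drop in bead-associated FITC signal.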
JMJD2C inh = inhibitors of GASC-1 histone demethylase, primary screen, biochemical, fluorescence, DELFIA europium; Lysine-specific demethylase 4C (Homo sapiens), Q9H3R0; GST-JMJD2C(1-420) H3K9me3 demethylation; inhibition, % at 2.35 µM; 330,000 tested, 0.069% active;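 active = more than half of a compound's replicate wells show inhibition beyond 50%, single wells judged on their own value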;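 also: signal counts dimethyl H3K9 product captured on neutravidin plate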
SENP1 FRET inh = human SENP1 catalytic domain inhibitors, primary screen, biochemical, FRET, uHTS; Sentrin-specific protease 1 (Homo sapiens), Q9P0U3; recombinant SENP1 catalytic domain, CyPet-SUMO1-YPet FRET cleavage; inhibition, % at 10 µM; 360,000 tested, 0.21% active; AID 624204, 2012;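 active = inhibition at least 30% at 10 µM, raw YFP signal under a set limit, fluorescence ratio 0.5 to 1.5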
Target sequence (Q9P0U3 419-644 limits assumed): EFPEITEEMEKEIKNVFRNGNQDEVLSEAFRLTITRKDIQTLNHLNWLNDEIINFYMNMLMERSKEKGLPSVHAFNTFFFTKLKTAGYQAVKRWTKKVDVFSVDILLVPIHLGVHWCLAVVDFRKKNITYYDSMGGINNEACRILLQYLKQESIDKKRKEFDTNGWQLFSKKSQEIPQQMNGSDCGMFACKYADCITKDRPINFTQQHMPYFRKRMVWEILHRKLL
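Assay system: hSENP1 catalytic domain, recombinant. Amount: SENP1 enzyme, 20 pM final. Schedule: 50 min reaction, RT, dark. Technique: FRET, CFP and YFP emission. Control set: no-enzyme wells low, DMSO-plus-enzyme wells high control.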
FAS-TE conf = FAS thioesterase domain inhibitors, confirmation, biochemical, fluorescence intensity, single concentration; shares compounds with FAS TE block; recombinant FAS-TE, OMFH fluorogenic substrate; inhibition, % at 15 µM; 2,300 tested, 45% active; AID 624325, 2012;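 active = compounds inhibiting the enzyme by at least 50% at 15 µM in any one of the replicates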
Each line names hits and unclear results; the compound was inactive in the other large screens (follow-up assays come after a bar, where shown).

COc1ccc([C@@H]2[C@@H]3C(=O)N(C(C)(C)C)C(=O)[C@@H]3[C@]3(Cc4ccc(Cl)cc4)C(=O)N(c4cccc(F)c4)C(=O)N23)cc1	FAS TE block 72 | FAS-TE conf inactive
O=C(CCN1C(=O)/C(=C/c2ccccc2Cl)SC1=S)Nc1cccnc1	FAS TE block 62.1 | FAS-TE conf inactive
COCCN(C(=O)C1CCCC1)c1c(N)n(Cc2ccccc2)c(=O)[nH]c1=O	none
C[C@H](CO)N1C[C@H](C)[C@@H](CN(C)C(=O)NC2CCCCC2)Oc2c(NC(=O)Nc3ccc4c(c3)OCO4)cccc2C1=O	FAS TE block 82 | FAS-TE conf 85
CCCCn1c(=O)[nH]c(=O)c2c1nc(-c1ccc(OC(F)F)c(OC)c1)n2C	none
Cc1ccc(-c2nnc(Nc3ccc4c(c3)OCO4)c3ccccc23)cc1S(N)(=O)=O	none
CCNc1nc(NCC)n2c(SCC(=O)Nc3cccc(F)c3)nnc2n1	none
CC(C)(C)OC(=O)N1CCC(c2c(C(=O)N3CCN(C(=O)c4ccco4)CC3)cnn2-c2ccc(F)cc2)CC1	none
O=c1c2ccccc2c(C=Nc2ccc(S(=O)(=O)N3CCCCC3)cc2)c(O)n1-c1ccc(Cl)cn1	FAS TE block 61 | FAS-TE conf inactive
C[C@H]1O[C@@H](n2cc(F)c(=O)[nH]c2=O)[C@H](O)[C@@H]1O	none
CCCCCC(=O)NC(=S)NNC(=O)CC	none
CC(=O)c1cccc(-c2ccnc3c2CC(C(=O)Nc2ccc(C(C)C)cc2)O3)c1 (stereo not given)	FAS TE block 55 (no result: Arrestin-AP2 inh, JMJD2C inh) | FAS-TE conf 59
Cc1cc(C)cc(N(C(=O)Cc2cccs2)C(C(=O)NC2CCCCC2)c2ccccn2)c1 (stereo not given)	none
Cc1ccc(S(=O)(=O)Cn2nnnc2C(C(C)C)N2CCN(c3nc4ccccc4s3)CC2)cc1 (stereo not given)	FAS TE block 60 | FAS-TE conf inactive
Cc1ccc(-n2cc[nH]c2=S)c(C)c1	none
COC(=O)C1=C(C)NC(C)=C(C(=O)OC)C1c1ccc(OC(=O)c2oc3ccccc3c2C)c(OC)c1	FAS TE block 52.4 | FAS-TE conf inactive
O=C(CN1C(=O)c2cccnc2Oc2ccc(Cl)cc21)NCCCc1ccccc1	FAS TE block 55 | FAS-TE conf inactive
Cc1cc(C)cc(N(C(=O)CNC(=O)c2cccs2)C(C(=O)NC2CCCC2)c2cccnc2)c1 (stereo not given)	none
COc1ccc2cc3cc(C(=O)N4CCCCCC4)oc3nc2c1	FAS TE block 74 | FAS-TE conf 56
CN(CC(=O)Nc1ccc(S(=O)(=O)N(C)C)cc1)Cc1ccc(C(F)(F)F)cc1	FAS TE block 52.6 | FAS-TE conf inactive
COc1cc(/C=C2\SC(=S)N(NC(=O)c3ccc(O)c(OC)c3)C2=O)ccc1O	none
COc1ccc(CCNc2ncnc3c2[nH]c2cc(OC)c(OC)cc23)cc1OC	none
Cc1ccc(CNC(=O)C(C(=O)NCc2ccc(C)o2)c2ncc(C(F)(F)F)cc2Cl)o1	FAS TE block 61.7 | FAS-TE conf inactive
O=C(NCCCc1ccccc1)c1cc([N+](=O)[O-])ccc1Cl	FAS TE block 84 | FAS-TE conf 90
Cc1ccc(NC(=S)NCc2ccccc2)cc1[N+](=O)[O-]	FAS TE block 64.2 | FAS-TE conf inactive
Cc1c(Br)c([N+](=O)[O-])nn1CCCC(=O)N1CCN(c2ccccc2)CC1	FAS TE block 54 | FAS-TE conf 43
O=C1OCCN1C(=O)[C@H]1[C@H](c2ccc([N+](=O)[O-])cc2)C(c2ccc(F)cc2)=NN1c1ccc(Br)cc1	FAS TE block 95 (no result: JMJD2C inh) | FAS-TE conf inactive
COc1ccc(CCN2C(=S)N(C)C(=O)C2CC(=O)Nc2ccc(OC)cc2)cc1 (stereo not given)	none
